Reference: ChEMBL document CHEMBL3596118, “Synthesis and antiproliferative activity of imidazo[1,2-a]pyrimidine Mannich bases” (2015)

Key:
Assay type in all cases: functional
[1] = tested on: MDA-MB-231; test: Growth inhibition of human MDA-MB-231 cells after 48 hrs by SRB assay; details: MDA-MB-231, 48 h
How it was run: (§1)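 Cells grown in DMEM with 10% FBS, 5% CO2, 37 0C; seeded at densities set by doubling time, incubated 24 hrs, then exposed continuously 48 hrs to 0.01, 0.1, 1, 10, 100 µM; DMSO-treated cells as negative control. Fixed with cold 10% TCA (4 0C, 1 hr), stained 0.057% SRB 30 min, dye dissolved in 10 mM Tris, OD 510 nm; GI50 from [(Ti-Tz)/(C-Tz)]x100 = 50.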

[2] = tested on: HeLa; test: Growth inhibition of human HeLa cells after 48 hrs by SRB assay; how it was run: as §1
[3] = Growth inhibition of human PANC1 cells after 48 hrs by SRB assay; details: PANC-1, 48 h; how it was run: as §1
[4] = tested on: A549; test: Growth inhibition of human A549 cells after 48 hrs by SRB assay; details: A549, 48 h; how it was run: as §1

| Structure (SMILES) | GI50 [1] [µM] | GI50 [2] [µM] | GI50 [3] [µM] | GI50 [4] [µM] |
| --- | --- | --- | --- | --- |
| Oc1ccc(-c2nc3ncccn3c2CN2CCCCC2)cc1 | 7.23 | 4.03 | 0.2 | 6.89 |
| Clc1ccc(-c2nc3ncccn3c2CN2CCN(Cc3c(-c4ccc(Cl)cc4)nc4ncccn34)CC2)cc1 | 4.7 | 25.6 | 0.24 |  |
| c1ccc(-c2nc3ncccn3c2CN2CCN(Cc3c(-c4ccccc4)nc4ncccn34)CC2)cc1 | 0.27 | 3.24 | 0.14 |  |
| Cc1ccc(-c2nc3ncccn3c2CN2CCN(Cc3c(-c4ccc(C)cc4)nc4ncccn34)CC2)cc1 | 2.3 | 2.8 | 0.38 |  |
| c1csc(-c2nc3ncccn3c2CN2CCCC2)c1 | 0.2 | 0.24 | 0.68 | 0.18 |
| c1csc(-c2nc3ncccn3c2CN2CCN(Cc3c(-c4cccs4)nc4ncccn34)CC2)c1 | 7.1 | 0.93 | 3.7 |  |
| COc1cc(OC)n2c(CN3CCN(Cc4c(-c5ccccc5)nc5nc(OC)cc(OC)n45)CC3)c(-c3ccccc3)nc2n1 | 0.12 | 9.32 | 0.51 |  |
| c1ccc(-c2nc3ncccn3c2CN2CCCC2)cc1 | 0.07 | 0.07 | 0.06 | 0.05 |
| CN(Cc1c(-c2ccccc2)nc2ncccn12)c1ccccc1 | 0.32 | 3.12 | 5.76 | 5.19 |
| Cc1ccn2c(CN3CCOCC3)c(-c3ccc(Cl)cc3)nc2n1 | 0.32 | 0.16 | 1.17 | 2.57 |
| Cc1ccn2c(CN3CCCCC3)c(C(C)(C)C)nc2n1 | 0.35 | 0.45 | 0.96 | 7.39 |
| Cc1ccn2c(CN3CCCCC3)c(-c3ccccc3)nc2n1 | 0.03 | 1.71 | 0.02 | 4.04 |
| Cc1ccn2c(CN3CCCC3)c(-c3ccccc3)nc2n1 | 4.83 | 0.18 | 0.15 | 4.15 |
| Clc1ccc(-c2nc3ncccn3c2CN2CCN(Cc3c(-c4ccc(Cl)cc4Cl)nc4ncccn34)CC2)c(Cl)c1 | 0.21 | 2.72 | 27.7 |  |
| Cc1ccn2c(CN3CCN(Cc4c(C(C)(C)C)nc5nc(C)ccn45)CC3)c(C(C)(C)C)nc2n1 | 25.7 | 14.5 | 1.4 |  |
| c1ccc(-c2nc3ncccn3c2CN2CCCCC2)cc1 | 0.03 | 2.28 | 1.31 | 0.26 |
| Cc1ccc(S(=O)(=O)N2CCN(Cc3c(-c4ccccc4)nc4ncccn34)CC2)cc1 | 12.9 | 4.5 | 0.11 |  |
| CC(C)(C)c1nc2ncccn2c1CN1CCCCC1 | 1.49 | 0.03 | 4.51 | 0.33 |
| Cc1ccn2c(CN3CCN(Cc4c(-c5ccccc5)nc5nc(C)ccn45)CC3)c(-c3ccccc3)nc2n1 | 15.9 | 12.7 | 0.6 |  |
| c1ccc2cc(-c3nc4ncccn4c3CN3CCN(Cc4c(-c5ccc6ccccc6c5)nc5ncccn45)CC3)ccc2c1 | 31.6 | 12.6 | 79.4 |  |
| Brc1ccc(-c2nc3ncccn3c2CN2CCN(Cc3c(-c4ccc(Br)cc4)nc4ncccn34)CC2)cc1 | 1 | 0.89 | 0.06 |  |
| c1ccc(-c2nc3ncccn3c2CN2CCOCC2)cc1 | 1.41 | 1.67 | 0.77 | 0.21 |
| CC(C)(C)c1nc2ncccn2c1CN1CCN(Cc2c(C(C)(C)C)nc3ncccn23)CC1 | 1.1 | 2.4 | 3.9 |  |
| Cc1ccn2c(CN3CCCC3)c(-c3ccc(O)cc3)nc2n1 | 1.2 | 4.76 | 7.28 | 2.48 |
| Cc1ccn2c(CN3CCOCC3)c(-c3ccccc3)nc2n1 | 1.43 | 0.85 | 1.83 | 1.09 |
| Cc1ccccc1-c1nc2ncccn2c1CN1CCN(Cc2c(-c3ccccc3C)nc3ncccn23)CC1 | < 0.01 | 0.48 | 0.12 |  |
| CN1CCN(Cc2c(-c3ccccc3)nc3ncccn23)CC1 | < 0.01 | 0.93 | 0.35 |  |
| c1ccc(-c2nc3ncccn3c2CN2CCNCC2)cc1 | 26.7 | 0.72 | 9.4 |  |
| COc1cccc2c1C(=O)c1c(O)c3c(c(O)c1C2=O)C[C@@](O)(C(=O)CO)C[C@@H]3O[C@H]1C[C@H](N)[C@H](O)[C@H](C)O1 [DOXORUBICIN] | 0.01 | 0.031 | 0.01 | < 0.01 |
